ChEMBL document CHEMBL4368913, “Design, Synthesis, and Biological Evaluation of 6-Substituted Thieno[3,2- d]pyrimidine Analogues as Dual Epidermal Growth Factor Receptor Kinase and Microtubule Inhibitors” (J Med Chem, 2019)
Activity calls are given as the source filed them. No cut-off for these calls is given here.

Legend:
A549 = test: Antiproliferative activity against human A549 cells after 72 hrs by MTT assay; format: functional, cell-based; details: A549, 72 h
HT-29 = test: Antiproliferative activity against human HT-29 cells after 72 hrs by MTT assay; format: functional, cell-based; details: HT-29, 72 h
RS4-11 = test: Antiproliferative activity against human RS4:11 cells after 72 hrs by MTT assay; format: functional, cell-based; details: RS4-11, 72 h
Outline: (§1)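 Cells in medium with 10% FBS, seeded at 8×10^3 per well, 18 h at 37 °C, 5% CO2, then graded compound concentrations (DMSO ≤0.25%) for 72 h. Viability by MTT. […] Mean ± SE of dose-response curves from at least three independent experiments.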

Tubulin = Tubulin (Bos taurus, UniProt Q6B856+Q862L2+Q862F3); test: Inhibition of bovine brain tubulin polymerization after 20 mins
Outline: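 Bovine brain tubulin (10 μM) preincubated with varying compound concentrations in 0.8 M monosodium glutamate, pH 6.6, at 30 °C, then chilled to 0 °C. 0.4 mM GTP added, mixtures warmed to 30 °C, assembly followed by turbidity at 350 nm.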

[1] = biological target: T1, Vascular endothelial growth factor receptor 2 (Homo sapiens, UniProt P35968); test: Inhibition of wild type VEGFR2 (unknown origin) by bioluminescent ADP-glo kinase assay
T1 sequence (P35968 whole entry): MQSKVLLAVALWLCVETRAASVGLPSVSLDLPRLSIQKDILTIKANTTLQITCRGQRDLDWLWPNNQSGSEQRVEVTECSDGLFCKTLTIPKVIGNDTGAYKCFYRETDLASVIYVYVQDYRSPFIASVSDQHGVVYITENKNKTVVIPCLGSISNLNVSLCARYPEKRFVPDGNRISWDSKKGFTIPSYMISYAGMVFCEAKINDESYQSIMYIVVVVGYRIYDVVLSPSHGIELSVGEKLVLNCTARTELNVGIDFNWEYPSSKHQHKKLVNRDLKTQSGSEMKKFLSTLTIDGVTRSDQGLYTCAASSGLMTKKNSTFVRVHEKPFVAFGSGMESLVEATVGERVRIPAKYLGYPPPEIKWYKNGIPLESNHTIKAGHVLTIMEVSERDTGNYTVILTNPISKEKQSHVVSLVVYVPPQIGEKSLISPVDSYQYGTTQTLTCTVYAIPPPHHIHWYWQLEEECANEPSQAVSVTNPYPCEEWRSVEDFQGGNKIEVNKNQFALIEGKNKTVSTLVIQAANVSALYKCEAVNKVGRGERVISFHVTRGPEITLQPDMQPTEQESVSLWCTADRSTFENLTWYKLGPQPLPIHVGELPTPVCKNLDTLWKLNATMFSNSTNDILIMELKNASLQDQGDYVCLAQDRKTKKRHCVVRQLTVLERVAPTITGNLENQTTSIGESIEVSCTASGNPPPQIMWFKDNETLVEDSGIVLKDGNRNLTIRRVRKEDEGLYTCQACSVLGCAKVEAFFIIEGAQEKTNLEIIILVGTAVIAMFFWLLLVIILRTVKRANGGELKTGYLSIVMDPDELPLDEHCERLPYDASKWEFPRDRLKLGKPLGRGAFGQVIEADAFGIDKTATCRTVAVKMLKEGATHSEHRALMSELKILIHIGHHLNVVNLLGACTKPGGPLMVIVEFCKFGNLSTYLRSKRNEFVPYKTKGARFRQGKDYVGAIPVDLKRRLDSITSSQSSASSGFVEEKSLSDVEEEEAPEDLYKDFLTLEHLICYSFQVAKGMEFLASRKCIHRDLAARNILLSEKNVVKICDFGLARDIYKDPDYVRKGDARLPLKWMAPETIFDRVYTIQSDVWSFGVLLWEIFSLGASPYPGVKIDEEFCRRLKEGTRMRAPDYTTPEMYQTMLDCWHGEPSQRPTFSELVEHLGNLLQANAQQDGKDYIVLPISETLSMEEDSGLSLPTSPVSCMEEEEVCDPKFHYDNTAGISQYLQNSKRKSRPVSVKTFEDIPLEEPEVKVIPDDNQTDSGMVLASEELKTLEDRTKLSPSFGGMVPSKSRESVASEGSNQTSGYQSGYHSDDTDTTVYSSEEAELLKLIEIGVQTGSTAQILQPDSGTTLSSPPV

[2] = biological target: T2, Epidermal growth factor receptor (Homo sapiens, UniProt P00533); test: Inhibition of wild type EGFR (unknown origin) by bioluminescent ADP-glo kinase assay
T2 sequence (P00533 whole entry): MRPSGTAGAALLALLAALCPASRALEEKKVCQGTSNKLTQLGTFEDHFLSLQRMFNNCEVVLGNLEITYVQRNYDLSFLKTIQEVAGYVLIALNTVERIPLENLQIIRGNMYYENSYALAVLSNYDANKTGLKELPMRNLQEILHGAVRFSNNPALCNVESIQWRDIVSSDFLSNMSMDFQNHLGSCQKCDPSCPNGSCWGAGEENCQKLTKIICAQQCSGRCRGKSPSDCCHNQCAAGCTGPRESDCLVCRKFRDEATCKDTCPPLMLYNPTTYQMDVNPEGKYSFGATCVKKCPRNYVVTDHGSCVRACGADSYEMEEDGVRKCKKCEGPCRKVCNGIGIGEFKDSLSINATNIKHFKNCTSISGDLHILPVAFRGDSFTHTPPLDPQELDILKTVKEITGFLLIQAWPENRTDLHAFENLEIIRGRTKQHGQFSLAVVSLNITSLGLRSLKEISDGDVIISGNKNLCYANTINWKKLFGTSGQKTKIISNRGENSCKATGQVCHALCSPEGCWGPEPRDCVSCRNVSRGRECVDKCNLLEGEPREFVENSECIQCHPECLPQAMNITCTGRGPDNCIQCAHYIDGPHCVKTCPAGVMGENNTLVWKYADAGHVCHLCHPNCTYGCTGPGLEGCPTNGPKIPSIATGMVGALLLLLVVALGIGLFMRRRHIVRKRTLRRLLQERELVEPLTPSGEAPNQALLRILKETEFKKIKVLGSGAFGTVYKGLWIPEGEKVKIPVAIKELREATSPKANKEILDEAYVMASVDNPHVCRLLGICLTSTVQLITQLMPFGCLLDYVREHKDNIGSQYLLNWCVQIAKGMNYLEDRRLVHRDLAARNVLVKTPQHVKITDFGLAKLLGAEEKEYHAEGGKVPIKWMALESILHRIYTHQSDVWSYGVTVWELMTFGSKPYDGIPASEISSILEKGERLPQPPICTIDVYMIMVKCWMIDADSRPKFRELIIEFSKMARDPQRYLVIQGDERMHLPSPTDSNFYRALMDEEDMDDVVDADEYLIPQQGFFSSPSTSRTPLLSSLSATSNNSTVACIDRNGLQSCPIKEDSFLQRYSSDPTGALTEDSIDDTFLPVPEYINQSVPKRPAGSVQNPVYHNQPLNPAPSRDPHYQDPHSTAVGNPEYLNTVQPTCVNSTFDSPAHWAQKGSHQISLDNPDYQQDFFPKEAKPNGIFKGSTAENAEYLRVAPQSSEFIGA

Jurkat [3] = test: Antiproliferative activity against human Jurkat cells after 72 hrs by MTT assay; format: functional, cell-based; outline: as §1
HeLa [4] = test: Antiproliferative activity against human HeLa cells after 72 hrs by MTT assay; format: functional, cell-based
Tubulin (Bos taurus) = Tubulin (Bos taurus) (UniProt Q6B856+Q862L2+Q862F3); test: Inhibition of [3H]-colchicine binding to bovine brain tubulin at 1 to 5 uM after 20 mins relative to control
Outline: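 Colchicine-binding inhibition in mixtures of 1 μM tubulin, 5 μM [3H]colchicine and test compound at 1 or 5 μM.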

HeLa [5] = test: Induction of cell cycle arrest in human HeLa cells assessed as accumulation at G2/M phase at 25 nM after 24 hrs by propidium iodide-stained flow cytometry; format: functional, cell-based
Outline: (§2)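 5×10^5 HeLa or Jurkat cells exposed 24 h, then collected, fixed in ice-cold 70% ethanol, treated with lysis buffer containing RNase A and 0.1% Triton X-100, and stained with PI. DNA content by flow cytometry. Mean ± SEM, three independent experiments.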

HUVEC [6] = test: Antivascular activity in HUVEC assessed as effect on segment length at 10 to 100 nM after 1 hr by matrigel assay; format: functional, cell-based; details: Homo sapiens
Outline: (§3)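 HUVECs (primary cord-derived, passages 1-6), 6×10^4 cells per well on Matrigel, left 6 h to form capillary tubes. Compound at 10 or 100 nM then added for 1 h. Five fields per well photographed at 10x, and network dimensional/topological parameters quantified. Mean ± S.E.M. of three independent experiments.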

HeLa [7] = test: Induction of cell cycle arrest in human HeLa cells assessed as arrest in mitotic phase at 50 nM after 24 hrs by p-histone H3 antibody staining based flow cytometry (reference value: 1.32%); format: functional
Jurkat [8] = test: Induction of apoptosis in human Jurkat cells at 50 nM after 24 to 48 hrs by Annexin V/propidium iodide-double staining-based flow cytometry; format: functional, cell-based; details: TDE = time-dependent effect
Outline: (§4)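 HeLa or Jurkat cells exposed 24 or 48 h, then double-labelled with annexin-V-FITC and PI and analysed by flow cytometry for phosphatidylserine exposure.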

HUVEC [9] = test: Antivascular activity in HUVEC assessed as effect on nodes at 10 to 100 nM after 1 hr by matrigel assay; format: functional, cell-based; details: Homo sapiens; outline: as §3
[10] = biological target: T2, Epidermal growth factor receptor; test: Inhibition of EGF-induced EGFR phosphorylation at Y1068 in human HeLa cells at 1 uM pretreated for 6 hrs followed by EGF cells and measured after 15 mins by Western blot analysis; format: cell-based
Outline: (§5)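 HeLa cells treated 6 h with compound (10-1000 nM) or erlotinib, then stimulated with EGF for 15 min. EGF level is given as 50 ng/mL in the methods and 30 ng/mL in the figure legend. Lysates immunoblotted for total EGFR and phospho-Y1068, with β-actin as loading control.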

[11] = biological target: T2, Epidermal growth factor receptor; test: Inhibition of EGF-induced EGFR phosphorylation at Y1068 in human HeLa cells pretreated for 6 hrs followed by EGF cells and measured after 15 mins by Western blot analysis; format: cell-based; outline: as §5
HeLa [12] = test: Induction of cell cycle arrest in human HeLa cells assessed as arrest in mitotic phase at 100 nM after 24 hrs by p-histone H3 antibody staining based flow cytometry (reference value: 1.32%); format: functional
B16 [13] = test: Antiproliferative activity against mouse B16 cells after 72 hrs by MTT assay; format: functional, cell-based; details: B16, 72 h
HeLa [14] = test: Induction of apoptosis in human HeLa cells assessed as decrease in […] expression at 50 to 100 nM after 24 to 48 hrs by Western blot analysis; format: functional, cell-based
Outline: (§6)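 HeLa cells incubated with compound at indicated concentrations and times, then washed in ice-cold PBS and lysed 30 min on ice. 10 µg protein per lane run on SDS-PAGE, transferred to PVDF and blocked overnight at 4 °C in 5% BSA. Probed 2 h at room temperature for PARP, Mcl-1 or Bcl-2, detected by ECL, and reprobed for β-actin as loading control.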

Jurkat [15] = test: Induction of cell cycle arrest in human Jurkat cells assessed as accumulation at G2/M phase at 25 nM after 24 hrs by propidium iodide-stained flow cytometry; format: functional, cell-based; outline: as §2
HUVEC [16] = test: Antivascular activity in HUVEC assessed as effect on master junction at 10 to 100 nM after 1 hr by matrigel assay; format: functional, cell-based; details: Homo sapiens; outline: as §3
HUVEC [17] = test: Antivascular activity in HUVEC assessed as effect on total branching length at 10 to 100 nM after 1 hr by matrigel assay; format: functional, cell-based; details: Homo sapiens; outline: as §3
HeLa [18] = test: Induction of ROS generation in human HeLa cells at 50 nM after 12 hrs by 2,7-dichlorodihydrofluorescein diacetate-staining based flow cytometry; format: functional, cell-based
Outline: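 HeLa cells exposed 3, 6, 12 or 24 h to 50, 100 or 250 nM, then stained with JC-1 for mitochondrial potential or H2-DCFDA for ROS. Analysed by flow cytometry.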

B16 [19] = test: Antitumor activity against mouse B16 cells allografted in C57BL/6 mouse assessed as reduction in tumor burden at 7.5 mg/kg, ip dosing starting on day 9 post tumor injection administered […] on day 9,11, 13 and 15 relative to control; format: functional; parameters: scale not given: the % may be the effect or the level left
Outline: (§7)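 Six-week-old male C57BL/6 mice injected subcutaneously in the dorsolateral flank with 2.5×10^5 BL6-B16 melanoma cells in PBS. Once tumors were palpable, ip dosing every other day on days 9, 11, 13 and 15 at 3 or 7.5 mg/kg in 50 µL DMSO. Vehicle controls; CA-4P 30 mg/kg reference. Tumor volume and body weight tracked; 5 mice/group, mean ± SEM.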

[20] = Cytotoxicity against HUVEC assessed as inhibition of cell growth; format: cell-based; details: human, HUVEC cells
HUVEC [21] = test: Antivascular activity in HUVEC assessed as effect on mesh area at 10 to 100 nM after 1 hr by matrigel assay; format: functional, cell-based; details: Homo sapiens; outline: as §3
B16 [22] = test: Antitumor activity against mouse B16 cells allografted in C57BL/6 mouse assessed as reduction in tumor burden at 3 mg/kg, ip dosing starting on day 9 post tumor injection administered […] on day 9,11, 13 and 15 relative to control; format: functional; parameters: scale not given: the % may be the effect or the level left; outline: as §7
HUVEC [23] = test: Antivascular activity in HUVEC assessed as effect on number of meshes at 10 to 100 nM after 1 hr by matrigel assay; format: functional, cell-based; details: Homo sapiens; outline: as §3
HeLa [24] = test: Induction of apoptosis in human HeLa cells assessed as decrease in bcl2 expression at 50 to 100 nM after 24 to 48 hrs by Western blot analysis; format: functional, cell-based; outline: as §6
HeLa [25] = test: Induction of apoptosis in human HeLa cells at 50 nM after 24 to 48 hrs by Annexin V/propidium iodide-double staining-based flow cytometry; format: functional, cell-based; details: TDE = time-dependent effect; outline: as §4
[26] = Toxicity in C57BL/6 mouse allografted with mouse B16 cells assessed as body weight loss at 3 to 7.5 mg/kg, ip dosing starting on day 9 post tumor injection administered […] on day 9,11, 13 and 15; format: organism-based; details: in vivo; outline: as §7
[27] = biological target: T1, Vascular endothelial growth factor receptor 2; test: Inhibition of VEGFR2 (unknown origin)

Structure (SMILES): COc1cc(Nc2ncnc3cc(-c4cccs4)sc23)cc(OC)c1OC
- IC50 (A549): 5100 nM
- IC50 (HT-29): 210 nM
- IC50 (RS4-11): 360 nM
- IC50 (Tubulin): 18000 nM
- IC50 [1]: > 1000 nM
- IC50 [2]: 2.5 nM
- IC50 (Jurkat [3]): 80 nM
- IC50 (HeLa [4]): 1700 nM

Structure (SMILES): COc1cc(Nc2ncnc3cc(-c4ccc(Br)cc4)sc23)cc(OC)c1OC
- IC50 (A549): 530 nM
- IC50 (HT-29): 150 nM
- IC50 (RS4-11): 190 nM
- IC50 (Tubulin): 2500 nM
- IC50 [2]: 326 nM
- IC50 (Jurkat [3]): 30 nM
- inhibition (Tubulin (Bos taurus)): 35%
- IC50 (HeLa [4]): 220 nM

Structure (SMILES): COc1cc(Nc2ncnc3cc(-c4ccc(C)cc4)sc23)cc(OC)c1OC
- IC50 (A549): 19 nM
- IC50 (HT-29): 20 nM
- Activity (HeLa [5]): Active
- Activity (HUVEC [6]): Active
- IC50 (RS4-11): 2 nM
- IC50 (Tubulin): 710 nM
- IC50 [1]: > 1000 nM
- IC50 [2]: 30 nM
- Activity (HeLa [7]): 36.8 - 38%
- IC50 (Jurkat [3]): 1 nM
- Activity (Jurkat [8]): Tde
- Activity (HUVEC [9]): Active
- inhibition [10]: Active
- inhibition [11]: Dose-dependent effect
- Activity (HeLa [12]): 49.4 - 50%
- IC50 (B16 [13]): 23.4 nM
- Activity (HeLa [14]): Active
- Activity (Jurkat [15]): Active
- inhibition (Tubulin (Bos taurus)): 76%
- Activity (HUVEC [16]): Active
- Activity (HUVEC [17]): Active
- Activity (HeLa [18]): Active
- Activity (B16 [19]): 52.5%
- IC50 (HeLa [4]): 1 nM
- GI50 [20]: 56 nM
- Activity (HUVEC [21]): Active
- Activity (B16 [22]): 28%
- Activity (HUVEC [23]): Active
- Activity (HeLa [24]): Active
- Activity (HeLa [25]): Tde
- Activity [26]: Non-Toxic

Structure (SMILES): COc1cc(Nc2ncnc3cc(-c4ccc(I)cc4)sc23)cc(OC)c1OC
- IC50 (A549): 770 nM
- IC50 (HT-29): 250 nM
- IC50 (RS4-11): 170 nM
- IC50 (Tubulin): 2500 nM
- IC50 [1]: > 1000 nM
- IC50 [2]: 10 nM
- IC50 (Jurkat [3]): 300 nM
- inhibition (Tubulin (Bos taurus)): 35%
- IC50 (HeLa [4]): 280 nM

Structure (SMILES): COc1cc(Nc2ncnc3cc(-c4ccc([N+](=O)[O-])cc4)sc23)cc(OC)c1OC
- IC50 (A549): 1100 nM
- IC50 (HT-29): 6300 nM
- IC50 (RS4-11): 1300 nM
- IC50 (Jurkat [3]): 2000 nM
- IC50 (HeLa [4]): 4900 nM

Structure (SMILES): Cc1cc2cc(Nc3ncnc4cc(-c5ccccc5)sc34)ccc2[nH]1
- IC50 [27]: 140 nM

Structure (SMILES): COc1cc(Nc2ncnc3cc(-c4ccccc4)sc23)cc(OC)c1OC
- IC50 (A549): 2300 nM
- IC50 (HT-29): 350 nM
- IC50 (RS4-11): 260 nM
- IC50 (Tubulin): 10000 nM
- IC50 [1]: > 1000 nM
- IC50 [2]: 23 nM
- IC50 (Jurkat [3]): 10 nM
- IC50 (HeLa [4]): 170 nM
